Measurements gathered from unrelated publications.
Protocols differ between the studies behind these lines.
Target: Wee1-like protein kinase (WEE1, Homo sapiens, UniProt P30291)

`N#Cc1ccc(Nc2ccc3[nH]c(=O)[nH]c3c2)c(Cl)c1` has a remaining binding of 87% (cell-free assay; competition with immobilised ligand; 1 µM).
`Cc1ccc(NC(=O)c2ccc(CN3CCN(C)CC3)cc2)cc1Nc1nc(-c2cccnc2)cs1` gave a remaining signal of 97% (cell-free assay; 0.5 µM).
`CC(=O)N1CCC(c2ccc(C(=O)NC3=NCCN3)cc2C(F)(F)F)CC1` gave a remaining binding of 100% (cell-free assay; competition with immobilised ligand; 1 µM).
`Nc1nc(Nc2ccc(S(N)(=O)=O)cc2)nn1C(=O)c1c(F)cccc1F` gave a remaining signal of 83.6% (cell-free assay; 0.5 µM).
The remaining activity of `O=C(Nc1cnn(-c2csc(C(=O)NC3COC3)c2)c1)Nc1ccccc1Cl` is reported as 124% (enzyme activity; inhibitor; 5 µM).
`CC(C)(C)c1nc2c(s1)c1nc(N)ncc1c1ccc(NS(=O)(=O)c3c(F)cccc3F)c(F)c12` gave a remaining activity of 87% (enzyme activity; inhibitor; radiometric; 1 µM).
`O=c1nc(-c2ccccn2)sc2ccccc12` has a remaining binding of 100% (binding; competition with immobilised ligand; 1 µM).
`Cc1ccc(C(=O)NCc2ccsc2)cc1C#Cc1cn(C(C)C)c2ncnc(N)c12` gave an activity vs control of 103% (enzyme activity; inhibitor; 1 µM).
`CN1CC(Oc2cnc(C#N)cc2-c2ccn3nc(NC(=O)C4CC4)cc3c2)C1` has an inhibition of 2% (enzyme activity; inhibitor; 1 µM).
The remaining signal of `Cc1ccc(NC(=O)c2ccc(C)c(C(F)(F)F)c2)cc1C#Cc1nn(C2CCC(O)CC2)c2ncnc(N)c12` (stereo not shown) is reported as 95% (cell-free assay; 10 µM).
The remaining activity of `CC(C)(O)[C@H]1CC[C@H](Nc2ccc3ncc(-c4cccc(C(F)(F)F)c4)n3n2)CC1` is reported as 87.3% (enzyme activity; inhibitor; 1 µM).
For `O=C1Nc2ccc(Cl)cc2C1=Cc1cc(Cl)c(O)c(Cl)c1`, the remaining signal was 79.1% (cell-free assay; 0.5 µM).
With `Nc1ncnc2occ(-c3ccc(NC(=O)Nc4cc(C(F)(F)F)ccc4F)cc3)c12` the remaining signal was 17% (cell-free assay; inhibitor; 20 µM).
With `Cc1cc(NC(=O)c2cccc3cc(-c4cccc5[nH]nc(N)c45)ccc23)ccc1F` the activity vs control was 97% (enzyme activity; inhibitor; 0.1 µM).
With `COc1cc2ncnc(Nc3ccc(F)c(Cl)c3)c2cc1OCCCN1CCOCC1` the remaining signal was 93.8% (cell-free assay; 0.5 µM).
For `CCOCCn1cc(C(=O)Nc2ccc(-n3nc(-c4cccnc4)cc3C(F)(F)F)cn2)ccc1=O`, the remaining binding was 100% (cell-free assay; competition with immobilised ligand; 1 µM).
